Data taken from article PMC5193105 (Proteins, 2016).
Blank lines part the entries; values can stand above or below the compound they belong to.

What was measured:
wildtype hPFKFB2 = wildtype hPFKFB2 (Homo sapiens, UniProt O60825); assay: 2-kinase inhibition assay; type: biochemical; conditions: wild-type; for Ki: Citrate Kis
Outline: (§1)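 His-tagged enzyme was expressed in E. coli BL21 C41(DE3) and purified by Ni-NTA then SP Sepharose. Step 1 used 130 nM enzyme in 20 mM TES pH 8.0, 1 mM DTT, 2 mM MgCl2 and 0.5% tween, with varied citrate, ATP and Fru-6-P (fixed substrate 250 μM), for 10 min at 25°C. Reactions were KOH-stopped and neutralized. Fru-2,6-P2 was read by PPi-PFK/aldolase/TPI/[…] coupling as A340 over 30 min. Constants came from non-linear regression.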

hPFKFB2 Y428A mutant = hPFKFB2 Y428A mutant (Homo sapiens, UniProt O60825, Y428A); assay: 2-kinase inhibition assay; type: biochemical; conditions: for Ki: Citrate Kis
Outline: as §1

[1] = variable substrate ATP, fixed substrate F6P 250μM
[2] = Y428A, variable substrate ATP, fixed substrate F6P 250μM

hPFKFB2 Y428A mutant, sequence (O60825 whole entry Y428A): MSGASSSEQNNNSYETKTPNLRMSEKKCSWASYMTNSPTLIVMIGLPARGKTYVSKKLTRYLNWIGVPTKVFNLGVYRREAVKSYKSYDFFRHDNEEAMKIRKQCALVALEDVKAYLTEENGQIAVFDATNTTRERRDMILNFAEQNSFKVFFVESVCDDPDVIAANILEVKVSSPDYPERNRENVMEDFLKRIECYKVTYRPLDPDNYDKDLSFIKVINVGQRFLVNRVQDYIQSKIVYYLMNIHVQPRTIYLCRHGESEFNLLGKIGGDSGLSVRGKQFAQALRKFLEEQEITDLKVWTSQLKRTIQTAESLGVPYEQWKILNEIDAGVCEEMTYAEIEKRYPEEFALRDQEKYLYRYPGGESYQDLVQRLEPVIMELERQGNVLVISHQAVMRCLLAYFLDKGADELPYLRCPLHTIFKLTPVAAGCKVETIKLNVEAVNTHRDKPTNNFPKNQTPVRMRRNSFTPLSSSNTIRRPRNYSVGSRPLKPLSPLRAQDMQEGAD
wildtype hPFKFB2, sequence (O60825 whole entry): as the sequence (O60825 whole entry Y428A) above, with A428Y counted along it

Ki (wildtype hPFKFB2; [1]): 50.2 µM
Ki (wildtype hPFKFB2; variable substrate F6P, fixed substrate ATP 250μM): 80.3 ± 6.5 µM
Citrate Kii (wildtype hPFKFB2; [1]): 58.75 ± 9.9 µM
inhibition mechanism (in words) (wildtype hPFKFB2; versus ATP): non-competitive inhibitor
inhibition mechanism (in words) (wildtype hPFKFB2; versus F6P): competitive inhibitor
Ki (hPFKFB2 Y428A mutant; [2]): 2.43 ± 1 µM
Ki (hPFKFB2 Y428A mutant; Y428A, variable substrate F6P, fixed substrate ATP 250μM): 67.3 ± 4.2 µM
increase in affinity for the inhibitor, Y428A versus wild-type (hPFKFB2 Y428A mutant; Kis with ATP as variable substrate, from 50.2 μM to 2.4 μM): 20 fold
Citrate Kii (hPFKFB2 Y428A mutant; [2]): 3.05 ± 1.4 µM
SMILES: O=C(O)CC(O)(CC(=O)O)C(=O)O [Citrate]

KmF6P (wildtype hPFKFB2): 80.3 ± 7.6 µM
KmF6P (hPFKFB2 Y428A mutant; Y428A): 13.8 ± 4.3 µM
increase in affinity for Fru-6-P, Y428A versus wild-type (hPFKFB2 Y428A mutant; from Km values): 6 fold
SMILES: O=C(CO)[C@@H](O)[C@H](O)[C@H](O)COP(=O)(O)O [F6P, fructose-6-phosphate]

SMILES: Nc1ncnc2c1ncn2[C@@H]1O[C@H](COP(=O)(O)OP(=O)(O)OP(=O)(O)O)[C@@H](O)[C@H]1O [ATP]
KmATP (wildtype hPFKFB2): 38.8 ± 5.3 µM
KmATP (hPFKFB2 Y428A mutant; Y428A): 40.7 ± 4.2 µM
